According to ChEMBL document CHEMBL4610021, “Synthesis and immunostimulatory activity of sugar-conjugated TLR7 ligands” (Bioorg Med Chem Lett, 2020):

Legend:
Format in all cases: cell-based
[1] = biological target: T1, Toll-like receptor 7 (Mus musculus, UniProt P58681); experiment: Agonist activity at TLR7 in mouse BMDC cells assessed as immunostimulatory activity by measuring increase in IL6 secretion incubated for 18 hrs by ELISA
T1 sequence (P58681 whole entry): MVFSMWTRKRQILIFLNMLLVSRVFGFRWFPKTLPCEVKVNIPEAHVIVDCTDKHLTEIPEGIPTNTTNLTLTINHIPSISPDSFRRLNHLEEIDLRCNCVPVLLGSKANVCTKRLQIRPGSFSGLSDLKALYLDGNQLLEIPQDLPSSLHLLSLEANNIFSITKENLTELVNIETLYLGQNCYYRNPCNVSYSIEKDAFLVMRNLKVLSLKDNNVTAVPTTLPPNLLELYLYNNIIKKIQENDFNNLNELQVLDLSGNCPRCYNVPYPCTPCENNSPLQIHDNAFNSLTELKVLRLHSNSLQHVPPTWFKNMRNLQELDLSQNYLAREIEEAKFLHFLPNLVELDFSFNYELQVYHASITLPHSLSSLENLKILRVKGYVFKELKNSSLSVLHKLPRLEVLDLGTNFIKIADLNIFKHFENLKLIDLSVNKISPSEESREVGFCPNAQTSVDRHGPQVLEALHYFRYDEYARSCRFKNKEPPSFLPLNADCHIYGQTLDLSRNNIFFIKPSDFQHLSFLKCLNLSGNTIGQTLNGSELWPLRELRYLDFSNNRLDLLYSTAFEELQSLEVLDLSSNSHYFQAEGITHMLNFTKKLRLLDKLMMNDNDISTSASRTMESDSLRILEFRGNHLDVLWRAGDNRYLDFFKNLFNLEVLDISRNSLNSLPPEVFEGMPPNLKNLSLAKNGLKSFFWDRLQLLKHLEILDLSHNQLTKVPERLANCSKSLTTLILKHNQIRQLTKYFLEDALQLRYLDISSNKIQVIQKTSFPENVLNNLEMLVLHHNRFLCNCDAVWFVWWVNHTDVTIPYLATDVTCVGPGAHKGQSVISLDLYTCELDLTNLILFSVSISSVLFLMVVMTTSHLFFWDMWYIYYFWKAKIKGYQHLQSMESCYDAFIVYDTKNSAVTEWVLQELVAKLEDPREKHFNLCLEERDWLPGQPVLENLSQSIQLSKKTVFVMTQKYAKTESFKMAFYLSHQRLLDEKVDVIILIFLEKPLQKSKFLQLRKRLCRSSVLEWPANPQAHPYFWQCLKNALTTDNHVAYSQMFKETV
In short: (§1)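 Primary murine bone marrow-derived dendritic cells plated at 1×10^5 cells/well and exposed to serially diluted compound; 0.25% DMSO vehicle. IL-6 in supernatant measured by ELISA. EC50 calculated by curve fitting; Emax expressed as % relative to the unconjugated reference ligand. Means ± SD of triplicate, representative of three independent experiments.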

[2] = biological target: T2, Toll-like receptor 7 (Mus musculus) (UniProt P58681); experiment: Agonist activity at TLR7 in mouse BMDC cells assessed as immunostimulatory activity by measuring increase in IL6 secretion incubated for 18 hrs by ELISA relative to 1V209; in short: as §1
T2 sequence (whole entry): T1 sequence (P58681 whole entry)

[3] = biological target: T1, Toll-like receptor 7; experiment: Agonist activity at TLR7 in mouse RAW264.7 cells assessed as immunostimulatory activity by measuring increase in TNFalpha secretion incubated for 18 hrs by ELISA
In short: (§2)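 Murine RAW264.7 macrophages plated at 1×10^4 cells/well, incubated 18 h with serially diluted compound; 0.25% DMSO vehicle. TNF-α in culture supernatant measured by ELISA. EC50 calculated by curve fitting; Emax as % of unconjugated reference ligand. Means ± SD of triplicate, representative of three independent experiments.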

[4] = biological target: T2, Toll-like receptor 7 (Mus musculus); experiment: Agonist activity at TLR7 in mouse RAW264.7 cells assessed as immunostimulatory activity by measuring increase in TNFalpha secretion incubated for 18 hrs by ELISA relative to 1V209; in short: as §2
[5] = biological target: T3, Toll-like receptor 7 (Homo sapiens) (UniProt Q9NYK1); experiment: Agonist activity at TLR7 in human PBMC cells assessed as immunostimulatory activity by measuring fold increase in TNFalpha secretion at 10 uM incubated for 18 hrs by ELISA relative to 1V209
T3 sequence (whole entry): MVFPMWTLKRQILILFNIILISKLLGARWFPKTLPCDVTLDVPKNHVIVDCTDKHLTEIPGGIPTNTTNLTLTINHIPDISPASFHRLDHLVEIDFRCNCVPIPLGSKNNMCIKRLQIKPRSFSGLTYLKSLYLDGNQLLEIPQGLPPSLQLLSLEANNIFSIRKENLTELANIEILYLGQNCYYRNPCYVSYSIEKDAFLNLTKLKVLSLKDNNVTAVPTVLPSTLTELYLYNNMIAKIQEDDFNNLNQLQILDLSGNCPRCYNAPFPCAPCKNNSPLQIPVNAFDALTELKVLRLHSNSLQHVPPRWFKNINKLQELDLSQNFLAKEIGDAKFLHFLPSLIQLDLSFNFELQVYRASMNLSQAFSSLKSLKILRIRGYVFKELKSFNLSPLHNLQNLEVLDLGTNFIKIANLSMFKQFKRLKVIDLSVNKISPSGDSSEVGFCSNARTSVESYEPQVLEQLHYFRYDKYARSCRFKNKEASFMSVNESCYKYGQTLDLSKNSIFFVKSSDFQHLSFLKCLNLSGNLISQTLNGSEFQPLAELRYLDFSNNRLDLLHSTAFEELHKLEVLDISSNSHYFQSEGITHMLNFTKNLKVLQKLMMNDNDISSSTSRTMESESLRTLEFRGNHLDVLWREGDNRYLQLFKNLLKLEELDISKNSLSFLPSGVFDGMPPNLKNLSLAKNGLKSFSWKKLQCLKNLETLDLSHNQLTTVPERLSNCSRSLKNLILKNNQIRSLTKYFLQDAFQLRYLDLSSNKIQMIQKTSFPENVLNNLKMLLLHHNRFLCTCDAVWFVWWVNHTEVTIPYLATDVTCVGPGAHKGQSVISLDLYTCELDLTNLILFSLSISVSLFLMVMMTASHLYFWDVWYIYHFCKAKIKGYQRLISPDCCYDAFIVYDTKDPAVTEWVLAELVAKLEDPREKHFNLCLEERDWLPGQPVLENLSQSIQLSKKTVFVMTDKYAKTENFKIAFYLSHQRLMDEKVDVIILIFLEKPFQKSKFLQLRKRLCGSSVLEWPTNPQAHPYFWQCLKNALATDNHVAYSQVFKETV
In short: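 Human PBMC plated at 2×10^5 cells/well, exposed 18 h to 10 μM compound; 0.25% DMSO vehicle control. Cytokine in culture supernatant quantified by ELISA. Means ± SD of triplicate, representative of three independent experiments; one-way ANOVA with Dunnett's multiple comparisons test.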

[6] = biological target: T1, Toll-like receptor 7; experiment: Agonist activity at TLR7 in mouse RAW264.7 cells assessed as immunostimulatory activity by measuring increase in TNFalpha secretion incubated for 6 hrs in absence of actin polymerization inhibitor cytochalasin D by ELISA
In short: (§3)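 RAW264.7 cells seeded at 1.5×10^4 cells/well, pre-incubated with or without 1 μM cytochalasin D, then exposed 6 h to serially diluted compound. TNF-α and IL-6 in supernatants determined by ELISA. Means ± SD of triplicate, representative of three independent experiments.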

[7] = biological target: T1, Toll-like receptor 7; experiment: Agonist activity at TLR7 in mouse RAW264.7 cells assessed as immunostimulatory activity by measuring increase in TNFalpha secretion preincubated with actin polymerization inhibitor cytochalasin D followed by incubation with compound for 6 hrs by ELISA; in short: as §3

Structure (SMILES) | EC50 [1] [nM] | Emax [2] [%] | EC50 [3] [nM] | Emax [4] [%] | fold change (FC) [5] | EC50 [6] [nM] | EC50 [7] [nM]
COCCOc1nc(N)c2nc(O)n(Cc3ccc(C(=O)NC4O[C@H](CO)[C@@H](O)[C@H](O)[C@@H]4O)cc3)c2n1 (stereo partly specified) | 303 | 116 | 252 | 121 | – | – | –
COCCOc1nc(N)c2nc(O)n(Cc3ccc(C(=O)NC4O[C@H](CO)[C@H](O)[C@H](O)[C@H]4O)cc3)c2n1 (stereo partly specified) | 258 | 118 | 316 | 115 | – | – | –
COCCOc1nc(N)c2nc(O)n(Cc3ccc(C(=O)NC[C@H]4O[C@@H]5O[C@H]6[C@H](O)[C@@H](O)[C@@H](O[C@H]7[C@H](O)[C@@H](O)[C@@H](O[C@H]8[C@H](O)[C@@H](O)[C@@H](O[C@H]9[C@H](O)[C@@H](O)[C@@H](O[C@H]%10[C@H](O)[C@@H](O)[C@@H](O[C@H]4[C@H](O)[C@H]5O)O[C@@H]%10CO)O[C@@H]9CO)O[C@@H]8CO)O[C@@H]7CO)O[C@@H]6CO)cc3)c2n1 | 71 | 127 | 128 | 126 | – | – | –
COCCOc1nc(N)c2nc(O)n(Cc3ccc(C(=O)NC4O[C@H](CO)[C@@H](O[C@@H]5O[C@H](CO)[C@H](O)[C@H](O)[C@H]5O)[C@H](O)[C@H]4O)cc3)c2n1 (stereo partly specified) | 110 | 142 | 80 | 177 | – | – | –
COCCOc1nc(N)c2nc(O)n(Cc3ccc(C(=O)N[C@H]4C(O)O[C@H](CO)[C@@H](O)[C@@H]4O)cc3)c2n1 (stereo partly specified) | 239 | 139 | 234 | 103 | 2 | – | –
COCCOc1nc(N)c2nc(O)n(Cc3ccc(C(=O)N[C@H]4[C@H](O)[C@H]5O[C@H]6[C@H](O)[C@@H](O)[C@@H](O[C@H]7[C@H](O)[C@@H](O)[C@@H](O[C@H]8[C@H](O)[C@@H](O)[C@@H](O[C@H]9[C@H](O)[C@@H](O)[C@@H](O[C@H]%10[C@H](O)[C@@H](O)[C@@H](O[C@H]%11[C@H](O)[C@@H](O)[C@@H](O[C@H]%12[C@H](O)[C@@H](O)[C@@H](O[C@@H]4[C@@H](CO)O5)O[C@@H]%12CO)O[C@@H]%11CO)O[C@@H]%10CO)O[C@@H]9CO)O[C@@H]8CO)O[C@@H]7CO)O[C@@H]6CO)cc3)c2n1 | 56 | 109 | 107 | 113 | – | – | –
COCCOc1nc(N)c2nc(O)n(Cc3ccc(C(=O)NC4O[C@H](CO)[C@@H](O[C@H]5O[C@H](CO)[C@@H](O)[C@H](O)[C@H]5O)[C@H](O)[C@H]4O)cc3)c2n1 (stereo partly specified) | 99 | 159 | 136 | 157 | 2 | 277 | 585
COCCOc1nc(N)c2nc(O)n(Cc3ccc(C(=O)NC[C@H]4O[C@@H]5O[C@H]6[C@H](O)[C@@H](O)[C@@H](O[C@H]7[C@H](O)[C@@H](O)[C@@H](O[C@H]8[C@H](O)[C@@H](O)[C@@H](O[C@H]9[C@H](O)[C@@H](O)[C@@H](O[C@H]%10[C@H](O)[C@@H](O)[C@@H](O[C@H]%11[C@H](O)[C@@H](O)[C@@H](O[C@H]4[C@H](O)[C@H]5O)O[C@@H]%11CO)O[C@@H]%10CO)O[C@@H]9CO)O[C@@H]8CO)O[C@@H]7CO)O[C@@H]6CO)cc3)c2n1 | 153 | 127 | 287 | 135 | – | – | –
COCCOc1nc(N)c2nc(O)n(Cc3ccc(C(=O)N[C@H]4C(O)O[C@H](CO)[C@H](O)[C@@H]4O)cc3)c2n1 (stereo partly specified) | 210 | 139 | 153 | 83 | – | – | –
COCCOc1nc(N)c2nc(O)n(Cc3ccc(C(=O)NC[C@H]4O[C@@H]5O[C@H]6[C@H](O)[C@@H](O)[C@@H](O[C@H]7[C@H](O)[C@@H](O)[C@@H](O[C@H]8[C@H](O)[C@@H](O)[C@@H](O[C@H]9[C@H](O)[C@@H](O)[C@@H](O[C@H]%10[C@H](O)[C@@H](O)[C@@H](O[C@H]%11[C@H](O)[C@@H](O)[C@@H](O[C@H]%12[C@H](O)[C@@H](O)[C@@H](O[C@H]4[C@H](O)[C@H]5O)O[C@@H]%12CO)O[C@@H]%11CO)O[C@@H]%10CO)O[C@@H]9CO)O[C@@H]8CO)O[C@@H]7CO)O[C@@H]6CO)cc3)c2n1 | 108 | 130 | 132 | 97 | – | – | –
COCCOc1nc(N)c2[nH]c(=O)n(Cc3ccc(C(=O)O)cc3)c2n1 | 434 | 100 | 252 | 100 | – | 2150 | 2110
COCCOc1nc(N)c2nc(O)n(Cc3ccc(C(=O)NC4O[C@H](CO)[C@@H](O)[C@H](O)[C@H]4O)cc3)c2n1 (stereo partly specified) | 198 | 118 | 230 | 87 | – | 490 | 909
